Data published in BindingDB's records for doi:10.1021/jm501455s (Istituto Italiano Di Tecnologia, 2014).

Target: T1, N-acylethanolamine-hydrolyzing acid amidase (Rattus norvegicus, UniProt Q5KTC7)
T1 sequence (Q5KTC7 whole entry): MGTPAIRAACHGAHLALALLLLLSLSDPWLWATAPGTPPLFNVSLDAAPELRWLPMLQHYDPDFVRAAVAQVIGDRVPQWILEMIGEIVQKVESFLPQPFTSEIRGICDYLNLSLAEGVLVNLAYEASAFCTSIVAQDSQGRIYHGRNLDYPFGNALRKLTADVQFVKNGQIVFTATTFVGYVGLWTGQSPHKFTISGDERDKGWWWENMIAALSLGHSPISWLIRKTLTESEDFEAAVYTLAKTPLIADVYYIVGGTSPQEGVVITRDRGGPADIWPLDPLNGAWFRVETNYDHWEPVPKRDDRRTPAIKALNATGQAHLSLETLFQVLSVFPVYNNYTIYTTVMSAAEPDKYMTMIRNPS
Assay: Inhibition of NAAA in Sprague-Dawley rat lung assessed as inhibition of hydrolysis of 10-cis-heptadecenoylethanolamide by UPLC/MS method
In short: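 Native NAAA enzyme prepared from rat lungs, not a recombinant construct. The substrate, 10-cis-heptadecenoylethanolamide, is an unnatural fatty acid ethanolamide. Inhibition of its hydrolysis was measured, and the median inhibitory concentration (IC50) was reported.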

IC50 | SMILES
24 nM | Cc1ccc(-c2ccc(COC(=O)N[C@H]3C(=O)O[C@H]3C)cc2)cc1
15 nM | C[C@@H]1OC(=O)[C@@H]1NC(=O)OCC#Cc1ccccc1
28 nM | C[C@@H]1OC(=O)[C@@H]1NC(=O)OCc1ccc(-c2ccc(C(F)(F)F)cc2)cc1 [US9353075, 44]
